Legend:
Format in all cases: functional
[1] = tested on: Mus musculus; assay: Analgesic activity in ICR mouse assessed as pain threshold variation at 0.13 mmol/kg, ip after 60 mins by tail flick test
How it was run: (§1)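 Male ICR mice (25 2 g), 12/12 light/dark cycle, 21 2 °C, acclimated one day. Single ip injection in 0.2 ml saline with 0.01 ml DMSO and 0.02 ml Tween 80. Tail-flick pain threshold measured before dosing (BPT) and at 30 min intervals for 150 min. PTV = (post-dose threshold − BPT)/BPT, averaged per animal. Saline controls; ANOVA, p < 0.05.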

[2] = tested on: Aorta; assay: Vasorelaxant activity in rat aortic strips assessed as inhibition of noradrenaline-induced vasoconstriction at 100 umol/l; parameters: scale not given: the % may be the effect or the level left
[3] = tested on: Mus musculus; assay: Analgesic activity in ICR mouse assessed as pain threshold variation at 0.13 mmol/kg, ip after 150 mins by tail flick test; how it was run: as §1
[4] = tested on: Aorta; assay: Vasorelaxant activity in rat aortic strips assessed as inhibition of noradrenaline-induced vasoconstriction at 500 umol/l; parameters: scale not given: the % may be the effect or the level left
[5] = tested on: Mus musculus; assay: Effect on bleeding time in ICR mouse tail at 1.3 mmol/kg, ip after 15 mins
How it was run: (§2)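 Mice given 1.30 mmol/kg body weight. Tail bleeding time measured before dosing and at 5, 15, 30 and 60 min after dosing. Saline as vehicle control.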

[6] = tested on: Mus musculus; assay: Effect on bleeding time in ICR mouse tail at 1.3 mmol/kg, ip after 60 mins; how it was run: as §2
[7] = tested on: Mus musculus; assay: Analgesic activity in ICR mouse assessed as pain threshold variation at 0.13 mmol/kg, ip after 90 mins by tail flick test; how it was run: as §1
[8] = tested on: Mus musculus; assay: Analgesic activity in ICR mouse assessed as pain threshold variation at 0.13 mmol/kg, ip after 120 mins by tail flick test; how it was run: as §1
[9] = tested on: Mus musculus; assay: Analgesic activity in ICR mouse assessed as pain threshold variation at 0.13 mmol/kg, ip after 30 mins by tail flick test; how it was run: as §1
[10] = tested on: Mus musculus; assay: Effect on bleeding time in ICR mouse tail at 1.3 mmol/kg, ip after 5 mins; how it was run: as §2
[11] = tested on: Aorta; assay: Vasorelaxant activity in rat aortic strips assessed as inhibition of noradrenaline-induced vasoconstriction at 20 umol/l; parameters: scale not given: the % may be the effect or the level left
[12] = tested on: Mus musculus; assay: Effect on bleeding time in ICR mouse tail at 1.3 mmol/kg, ip after 30 mins; how it was run: as §2

Row | SMILES | Activity [1] | Activity [2] [%] | Activity [3] | Activity [4] [%] | TIME [5] [h] | TIME [6] [h] | Activity [7] | Activity [8] | Activity [9] | TIME [10] [h] | Activity [11] [%] | TIME [12] [h] | Time [5] [s] | Time [6] [s] | Time [10] [s] | Time [12] [s]
1 | CC1(C)N=C(c2ccc3c(c2)OCO3)N([O])C1(C)C | 65 | 24.5 | 25.4 | 37.4 | 0.0324 | 0.0324 | 74 | 58.3 | 52.8 | 0.0326 | 8.1 | 0.0328 |  |  |  | 
2 | CC1(C)N=C(c2ccc(O)cc2)N([O])C1(C)C | 70.8 | 7.66 | 29.9 | 8.71 | 0.0325 | 0.0327 | 75.9 | 55.5 | 55.7 | 0.0328 | 5.36 | 0.0326 |  |  |  | 
3 | COc1cc(C2=NC(C)(C)C(C)(C)N2[O])ccc1O | 42.9 | 6.09 | 40.9 | 6.55 | 0.0323 | 0.0329 | 66.3 | 43.2 | 54.2 | 0.0327 | 5.98 | 0.0327 |  |  |  | 
4 | CC1(C)N=C(c2ccccc2O)N([O])C1(C)C | 45.4 | 13.4 | 62.2 | 20.3 | 0.0329 | 0.0324 | 64.2 | 70.2 | 48.6 | 0.0324 | 6.01 | 0.0325 |  |  |  | 
5 | COc1ccc(C2=NC(C)(C)C(C)(C)N2[O])cc1OC | 60.2 | 22.3 | 55.6 | 33.7 | 0.033 | 0.0335 | 59.5 | 78.4 | 44.9 | 0.0329 | 6.66 | 0.0332 |  |  |  | 
6 | CC1(C)N=C(c2ccc(Cl)cc2Cl)N([O])C1(C)C | 63.3 | 23 | 14.8 | 34.8 | 0.033 | 0.0327 | 48.4 | 30.5 | 39.6 | 0.0329 | 6.86 | 0.0326 |  |  |  | 
7 | CC1(C)N=C(c2ccc(Br)cc2)N([O])C1(C)C | 35.6 | 23 | 76.5 | 34.8 | 0.0326 | 0.0326 | 59.8 | 60 | 41.3 | 0.0324 | 6.89 | 0.0324 |  |  |  | 
8 | CC1(C)N=C(c2ccccc2)N(O)C1(C)C | 36.99 | 11.04 | 33.48 | 17.25 |  |  | 34 | 32.14 | 40.6 |  | 5.44 |  | 117.4 | 118.2 | 118.2 | 119.3
9 | CC1(C)N=C(c2ccc(Cl)c(Cl)c2)N([O])C1(C)C | 72.8 | 22.7 | 27 | 34.4 | 0.0331 | 0.033 | 55.7 | 28.8 | 50.6 | 0.0334 | 6.74 | 0.0331 |  |  |  | 
10 | Cc1ccc(C2=NC(C)(C)C(C)(C)N2[O])cc1 | 53.6 | 20 | 25.5 | 31.8 | 0.0324 | 0.0328 | 43.7 | 35.2 | 40.2 | 0.0327 | 7 | 0.0328 |  |  |  | 
11 | CC1(C)N=C(c2ccccc2[N+](=O)[O-])N([O])C1(C)C | 66.9 | 20.4 | 19.7 | 35.6 | 0.0327 | 0.0324 | 57.2 | 23.4 | 38.4 | 0.0326 | 6.98 | 0.0326 |  |  |  | 
12 | CN(C)c1ccc(C2=NC(C)(C)C(C)(C)N2[O])cc1 | 35.5 | 26 | 27.9 | 40 | 0.033 | 0.0327 | 36.2 | 34.3 | 30.4 | 0.0331 | 8.02 | 0.0329 |  |  |  | 
13 | CC1(C)N=C(c2cccc([N+](=O)[O-])c2)N([O])C1(C)C | 66.4 | 22.1 | 41.8 | 34.3 | 0.0324 | 0.0328 | 47.4 | 43.5 | 49.8 | 0.0329 | 6.72 | 0.0327 |  |  |  | 
14 | CC1(C)N=C(c2ccc([N+](=O)[O-])cc2)N([O])C1(C)C | 60.5 | 24.4 | 52.3 | 36.5 | 0.0331 | 0.033 | 58 | 35.9 | 56.5 | 0.0332 | 7.36 | 0.0329 |  |  |  | 
15 | CC1(C)N=C(c2ccc(Cl)cc2)N([O])C1(C)C | 66.3 | 23.8 | 84.5 | 36.6 | 0.0326 | 0.0326 | 61.7 | 50.8 | 59.3 | 0.0331 | 7.19 | 0.0328 |  |  |  | 
16 | COc1ccc(C2=NC(C)(C)C(C)(C)N2[O])cc1O | 48.2 | 11 | 59.8 | 16.6 | 0.0325 | 0.0326 | 48.4 | 56.4 | 33.1 | 0.0326 | 5.36 | 0.0328 |  |  |  | 
17 | COc1ccc(C2=NC(C)(C)C(C)(C)N2[O])c(OC)c1 | 59.7 | 24 | 32.4 | 37.1 | 0.0324 | 0.0328 | 62.5 | 71.2 | 42 | 0.0331 | 7.33 | 0.0327 |  |  |  | 

Reference: ChEMBL document CHEMBL1147875, “Novel 1-oxyl-2-substitutedphenyl-4,4,5,5-tetramethylimidazolines: synthesis, selectively analgesic action, and QSAR analysis” (2007)
